Assays:
Rattus norvegicus [1] = species on record: Rattus norvegicus; assay: Final number of DMBA-induced hormone-dependent mammary carcinoma tumors in rats at 2.25 mg; assay type: functional
Outline: (§1)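 Sprague-Dawley rats carrying DMBA-induced, hormone-dependent mammary adenocarcinoma, at least one tumor >140 mm², were placed in groups of ten. Compounds were given sc, with doses in mg/kg: a single daily dose Monday to Thursday and a double dose on Friday. Ovariectomy served as a comparator group. New tumors arising during the test were counted.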

Rattus norvegicus [2] = species on record: Rattus norvegicus; assay: Final number of DMBA-induced hormone-dependent mammary carcinoma tumors in rats at 4.5 mg; assay type: functional; outline: as §1
MCF7 = assay: Inhibition of estrogen receptor positive MCF-7 cell proliferation as cell number after 10 days at 10e-7 M with 10e-7 M 17-beta-estradiol; assay type: functional, Homo sapiens
Outline: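 MCF-7 cells were grown in McCoy's 5a medium with fetal bovine serum stripped by DCC (0.5 h, 45 °C). Compounds were dissolved in ethanol (final ≤0.5%) and diluted in complete medium. Cells were seeded at 5×10^4 cells/plate. On day 10, three replicate plates per group were counted by Coulter counter, three counts per plate. Percent T/C = test/control. In a retest, compounds were given at 10^-7 M with 17β-estradiol at 10^-7 or 10^-8 M.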

Row | Structure (SMILES) | No. of tumors (Rattus norvegicus [1]) | No. of tumors (Rattus norvegicus [2]) | Cell number (MCF7)
1 | CCCC(c1cccc(O)c1)C(CCC)c1cccc(O)c1 (stereo not drawn) | 17 | 6 | –
2 | CCC(c1cccc(O)c1)C(CC)c1cccc(O)c1 (stereo in doubt; 20) | – | – | 5600

— ChEMBL document CHEMBL1121898, “Potential antiestrogens. Synthesis and evaluation of mammary tumor inhibiting activity of 1,2-dialkyl-1,2-bis(3'-hydroxyphenyl)ethanes” (1981)
